Source: ChEMBL document CHEMBL1154204, “Design, synthesis and pharmacological screening of novel nitric oxide donors containing 1,5-diarylpyrazolin-3-one as nontoxic NSAIDs” (Eur J Med Chem, 2009)
Converted amounts (≈) assume the structure as drawn.

Columns and labels:
Rattus norvegicus [1] = assay: Antiinflammatory activity in Wistar rat assessed as inhibition of carrageenan-induced paw edema measured after 1 hr at 6 mg/kg, po equimolar dose of indomethacin administered 1 hr before carrageenan challenge; format: functional
Summary of the method: (§1)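 Wistar rats of either sex, 120–140 g, fasted 24 h, n = 6 per group. Compounds were suspended in 1.0% aqueous sodium CMC and dosed orally, equimolar to indomethacin 6 mg/kg, 1 h before subplantar carrageenan (1.0% w/v, 0.1 mL) into the right hind paw. Paw volume was read by plethysmometer before and after injection. Results are % inhibition versus vehicle control. ANOVA with Dunnett's test.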

Rattus norvegicus [2] = assay: Antiinflammatory activity in Wistar rat assessed as inhibition of carrageenan-induced paw edema measured after 2 hrs at 6 mg/kg, po equimolar dose of indomethacin administered 1 hr before carrageenan challenge; format: functional; summary of the method: as §1
Rattus norvegicus [3] = assay: Antiinflammatory activity in Wistar rat assessed as inhibition of carrageenan-induced paw edema measured after 3 hrs at 6 mg/kg, po equimolar dose of indomethacin administered 1 hr before carrageenan challenge; format: functional; summary of the method: as §1
Mus musculus = assay: Analgesic activity in Swiss albino mouse assessed as inhibition of acetic acid-induced writhing at 0.00001911 mol/kg, po administered 1 hr before acetic acid challenge measured after 25 mins; format: functional
Summary of the method: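 Acetic acid writhing in mice. Compounds were suspended in 1.0% aqueous sodium CMC and given orally at equimolar doses equivalent to 6 mg/kg indomethacin (0.00001911 mol/kg). Writhes were counted over 25 min after treatment, n = 6, and reported as % inhibition versus vehicle control. One-way ANOVA with Dunnett's test.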

Aorta = assay: Vasorelaxant activity in Wistar rat aorta assessed as inhibition of norepinephrine-induced contractions; format: functional, tissue-based
Summary of the method: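 Endothelium-intact aortic rings were accepted only if relaxation was ≥70% of the NE-induced contraction. Rings were then contracted with NE or 30 mM KCl, and test compounds were added cumulatively once a stable plateau was reached. EC50 values were calculated from cumulative concentration-response curves.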

[4] = Induction of nitric oxide release at 0.1 mM in pH 7.4 phosphate buffer in presence of 5 mM L-cysteine by Griess method; details: pH 7.4, 100 µM
Rattus norvegicus [5] = assay: Gastrointestinal toxicity in Wistar rat assessed as ulcer incidence at 24 mg/kg, po; format: organism-based; set-up: dose 24 mg/kg, route oral; details: in vivo
Rattus norvegicus [6] = assay: Gastrointestinal toxicity in Wistar rat assessed as gastric mucosal layer disruption at 24 mg/kg, po by histopathological study; format: organism-based, Gastric mucosa; set-up: dose 24 mg/kg, route oral; details: in vivo
Rattus norvegicus [7] = assay: Gastrointestinal toxicity in Wistar rat assessed as ulcer incidence at 33.70 mg/kg, po; format: organism-based; set-up: dose 33.7 mg/kg, route oral; details: in vivo, 33.7 mg/kg
Rattus norvegicus [8] = assay: Gastrointestinal toxicity in Wistar rat assessed as ulcer index at 33.70 mg/kg, po; format: organism-based; set-up: dose 33.7 mg/kg, route oral; details: in vivo, 33.7 mg/kg
Rattus norvegicus [9] = assay: Gastrointestinal toxicity in Wistar rat assessed as ulcer incidence at 34.84 mg/kg, po; format: organism-based; set-up: dose 34.84 mg/kg, route oral; details: in vivo
Rattus norvegicus [10] = assay: Gastrointestinal toxicity in Wistar rat assessed as ulcer index at 34.84 mg/kg, po; format: organism-based; set-up: dose 34.84 mg/kg, route oral; details: in vivo
Rattus norvegicus [11] = assay: Gastrointestinal toxicity in Wistar rat assessed as ulcer incidence at 40.71 mg/kg, po; format: organism-based; set-up: dose 40.71 mg/kg, route oral; details: in vivo
Rattus norvegicus [12] = assay: Gastrointestinal toxicity in Wistar rat assessed as ulcer index at 40.71 mg/kg, po; format: organism-based; set-up: dose 40.71 mg/kg, route oral; details: in vivo
Rattus norvegicus [13] = assay: Gastrointestinal toxicity in Wistar rat assessed as ulcer incidence at 38.27 mg/kg, po; format: organism-based; set-up: dose 38.27 mg/kg, route oral; details: in vivo
Rattus norvegicus [14] = assay: Gastrointestinal toxicity in Wistar rat assessed as ulcer index at 38.27 mg/kg, po; format: organism-based; set-up: dose 38.27 mg/kg, route oral; details: in vivo
Rattus norvegicus [15] = assay: Gastrointestinal toxicity in Wistar rat assessed as gastric mucosal layer disruption at 33.70 mg/kg, po by histopathological study; format: organism-based, Gastric mucosa; set-up: dose 33.7 mg/kg, route oral; details: in vivo, 33.7 mg/kg
Rattus norvegicus [16] = assay: Gastrointestinal toxicity in Wistar rat assessed as gastric mucosal layer disruption at 34.84 mg/kg, po by histopathological study; format: organism-based, Gastric mucosa; set-up: dose 34.84 mg/kg, route oral; details: in vivo
Rattus norvegicus [17] = assay: Gastrointestinal toxicity in Wistar rat assessed as gastric mucosal layer disruption at 40.71 mg/kg, po by histopathological study; format: organism-based, Gastric mucosa; set-up: dose 40.71 mg/kg, route oral; details: in vivo
Rattus norvegicus [18] = assay: Gastrointestinal toxicity in Wistar rat assessed as gastric mucosal layer disruption at 38.27 mg/kg, po by histopathological study; format: organism-based, Gastric mucosa; set-up: dose 38.27 mg/kg, route oral; details: in vivo
Rattus norvegicus [19] = assay: Antiinflammatory activity in Wistar rat assessed as inhibition of carrageenan-induced paw edema measured after 1 hr at 6 mg/kg, po administered 1 hr before carrageenan challenge; format: functional; summary of the method: as §1
Rattus norvegicus [20] = assay: Antiinflammatory activity in Wistar rat assessed as inhibition of carrageenan-induced paw edema measured after 2 hrs at 6 mg/kg, po administered 1 hr before carrageenan challenge; format: functional; summary of the method: as §1
Rattus norvegicus [21] = assay: Antiinflammatory activity in Wistar rat assessed as inhibition of carrageenan-induced paw edema measured after 3 hrs at 6 mg/kg, po administered 1 hr before carrageenan challenge; format: functional; summary of the method: as §1

EC50 (Aorta) [µg/mL] | Activity [4] [%] | Structure (SMILES) | inhibition in vivo (Rattus norvegicus [1]) [%] | inhibition in vivo (Rattus norvegicus [2]) [%] | inhibition in vivo (Rattus norvegicus [3]) [%] | inhibition (INH) (Mus musculus) [%] | Activity (Rattus norvegicus [7]) | Activity (Rattus norvegicus [8]) | Activity (Rattus norvegicus [9]) | Activity (Rattus norvegicus [10]) | Activity (Rattus norvegicus [11]) | Activity (Rattus norvegicus [12]) | Activity (Rattus norvegicus [13]) | Activity (Rattus norvegicus [14]) | Activity (Rattus norvegicus [15]) | Activity (Rattus norvegicus [16]) | Activity (Rattus norvegicus [17]) | Activity (Rattus norvegicus [18]) | other results
17.8 (≈ 43.1 µM) | 0.69 | O=C(CO[N+](=O)[O-])NNC(=O)c1ccc(-n2[nH]c(=O)cc2-c2ccccc2O)cc1 | 23 | 19.3 | 16.4 | 16.66 |  |  |  |  |  |  |  |  |  |  |  |  | 
70.8 (≈ 146 µM) | 0.27 | CCOC(=O)c1c(-c2ccccc2O)n(-c2ccc(C(=O)NNC(=O)CO[N+](=O)[O-])cc2)[nH]c1=O | 27.8 | 26.6 | 21.1 | 10.78 |  |  |  |  |  |  |  |  |  |  |  |  | 
49.1 (≈ 111 µM) | 0.39 | O=C(CO[N+](=O)[O-])NNC(=O)c1ccc(-n2[nH]c(=O)cc2-c2ccc([N+](=O)[O-])cc2)cc1 | 23.6 | 27.1 | 24 | 45.09 | Non-toxic | Non-toxic | Non-toxic | Non-toxic | Non-toxic | Non-toxic | Non-toxic | Non-toxic | Non-toxic | Non-toxic | Non-toxic | Non-toxic | 
50.2 (≈ 99.6 µM) | 0.37 | CCOC(=O)c1c(-c2ccc(Cl)cc2)n(-c2ccc(C(=O)NNC(=O)CO[N+](=O)[O-])cc2)[nH]c1=O | 3.2 | 10.4 | 6.43 | 6.86 |  |  |  |  |  |  |  |  |  |  |  |  | 
35.5 (≈ 75.6 µM) | 0.46 | CCOC(=O)c1c(-c2ccccc2)n(-c2ccc(C(=O)NNC(=O)CO[N+](=O)[O-])cc2)[nH]c1=O | 54 | 57.8 | 59.6 | 56.86 | Non-toxic | Non-toxic | Non-toxic | Non-toxic | Non-toxic | Non-toxic | Non-toxic | Non-toxic | Non-toxic | Non-toxic | Non-toxic | Non-toxic | 
66.8 (≈ 156 µM) | 0.32 | COc1ccccc1-c1cc(=O)[nH]n1-c1ccc(C(=O)NNC(=O)CO[N+](=O)[O-])cc1 |  | 55.7 | 57.9 | 51.96 | Non-toxic | Non-toxic | Non-toxic | Non-toxic | Non-toxic | Non-toxic | Non-toxic | Non-toxic | Non-toxic | Non-toxic | Non-toxic | Non-toxic | inhibition in vivo at 6 mg/kg (Rattus norvegicus [1]; dose 6 mg/kg): 55.1%
21.3 (≈ 49.4 µM) | 0.66 | O=C(CO[N+](=O)[O-])NNC(=O)c1ccc(-n2[nH]c(=O)cc2-c2ccc(Cl)cc2)cc1 | 5.88 | 11.4 | 5.84 | 10.78 |  |  |  |  |  |  |  |  |  |  |  |  | 

The remaining lines, values behind:

Structure (SMILES) | EC50 (Aorta) [µg/mL] | Activity [4] [%] | inhibition in vivo (Rattus norvegicus [1]) [%] | inhibition in vivo (Rattus norvegicus [2]) [%] | inhibition in vivo (Rattus norvegicus [3]) [%] | inhibition (INH) (Mus musculus) [%] | Activity (Rattus norvegicus [7]) | Activity (Rattus norvegicus [8]) | Activity (Rattus norvegicus [9]) | Activity (Rattus norvegicus [10]) | Activity (Rattus norvegicus [11]) | Activity (Rattus norvegicus [12]) | Activity (Rattus norvegicus [13]) | Activity (Rattus norvegicus [14]) | Activity (Rattus norvegicus [15]) | Activity (Rattus norvegicus [16]) | Activity (Rattus norvegicus [17]) | Activity (Rattus norvegicus [18]) | other results
O=C(CO[N+](=O)[O-])NNC(=O)c1ccc(-n2[nH]c(=O)cc2-c2ccccc2)cc1 | 26.7 (≈ 67.3 µM) | 0.51 | 19.8 | 16.1 | 20.5 | 53.92 |  |  |  |  |  |  |  |  |  |  |  |  | 
O=C(O)Cc1ccccc1Nc1c(Cl)cccc1Cl [DICLOFENAC] |  |  |  |  |  |  |  |  |  |  |  |  |  |  |  |  |  |  | Activity (Rattus norvegicus [5]): Toxic; Activity (Rattus norvegicus [6]): Toxic
CCOC(=O)c1c(-c2ccc([N+](=O)[O-])cc2)n(-c2ccc(C(=O)NNC(=O)CO[N+](=O)[O-])cc2)[nH]c1=O | 28.2 (≈ 54.8 µM) | 0.49 | 27.8 | 28.1 | 22.2 | 45.9 |  |  |  |  |  |  |  |  |  |  |  |  | 
CCOC(=O)c1c(-c2ccccc2OC)n(-c2ccc(C(=O)NNC(=O)CO[N+](=O)[O-])cc2)[nH]c1=O | 63.1 (≈ 126 µM) | 0.35 | 31 | 30.7 | 25.1 | 50.98 | Non-toxic | Non-toxic | Non-toxic | Non-toxic | Non-toxic | Non-toxic | Non-toxic | Non-toxic | Non-toxic | Non-toxic | Non-toxic | Non-toxic | 
COc1ccc2c(c1)c(CC(=O)O)c(C)n2C(=O)c1ccc(Cl)cc1 [INDOMETHACIN] |  |  |  |  |  | 54.9 |  |  |  |  |  |  |  |  |  |  |  |  | inhibition in vivo at 6 mg/kg (Rattus norvegicus [19]): 52.7%; inhibition in vivo at 6 mg/kg (Rattus norvegicus [20]): 58.3%; inhibition in vivo at 6 mg/kg (Rattus norvegicus [21]): 57.9%
